Values after ≈ are worked out from the molar mass of the structure shown. Counter-ions that a name gives are not always drawn. Active and inactive are the calls of the source. The rule behind the calls is not given here.
How the values were obtained:
[1] = molecular target: T1, Inosine-5'-monophosphate dehydrogenase 2 (Homo sapiens, UniProt P12268); assay: Inhibition of human IMPDH2 using IMP at 10 uM as substrate in presence of NAD+ after 30 mins relative to control
How it was run: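 Purchased purified hIMPDH2, 0.15 mU/well, in 100 mM Tris-HCl pH 8.6, 100 mM KCl, 5 mM DTT and 4% v/v DMSO. Started with 0.2 mM IMP plus 0.2 mM NAD+ and run 30 min at 37 °C. NADH read at 340 nm. Screen at 10 µM gave % inhibition.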

[2] = Cytotoxicity against mouse NIH/3T3 cells assessed as cell viability at 10 uM after 48 hrs by MTT assay relative to control; type: cell-based, NIH3T3; conditions: read-out: Activity
How it was run: (§1)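 NIH-3T3 mouse embryonic fibroblasts grown in DMEM with 10% FBS and penicillin-streptomycin at 37 °C, 5% CO2. Seeded at 10,000 cells/well and dosed after 24 hr, DMSO vehicle, triplicate wells. After 48 hr exposure, MTT (5 mg/mL) added for 4 hr and formazan dissolved in DMSO. Absorbance read at 540/630 nm. Viability expressed as % of control, mean ± SD.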

U-87 MG [3] = assay: Cytotoxicity against human U87MG cells assessed as reduction in cell viability after 48 hrs by MTT assay; type: functional, cell-based, U-87MG ATCC
How it was run: (§2)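 Cells grown in DMEM with 10% FBS and penicillin-streptomycin at 37 °C, 5% CO2. Seeded at 10,000 (MDA-MB-231), 8,000 (DU145) or 5,000 (U87 MG) cells/well. Treated 24 hr later with 0.01–100 µM, each dilution in triplicate, DMSO vehicle. After 48 hr, MTT (5 mg/mL) for 4 hr, formazan dissolved in DMSO. Absorbance read at 540 nm with 630 nm background. IC50 taken from mean of triplicate readings.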

[4] = Cytotoxicity against mouse NIH/3T3 cells assessed as cell viability at 100 uM after 48 hrs by MTT assay relative to control; type: cell-based, NIH3T3; conditions: read-out: Activity; how it was run: as §1
DU-145 [5] = assay: Cytotoxicity against human DU145 cells assessed as reduction in cell viability after 48 hrs by MTT assay; type: functional, cell-based; conditions: DU-145, 48 h; how it was run: as §2
[6] = molecular target: T1, Inosine-5'-monophosphate dehydrogenase 2; assay: Inhibition of human IMPDH2 using IMP as substrate in presence of NAD+ after 30 mins
How it was run: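 Purchased purified hIMPDH2, 0.15 mU/well, in 100 mM Tris-HCl pH 8.6, 100 mM KCl, 5 mM DTT and 4% v/v DMSO. Started with 0.2 mM IMP plus 0.2 mM NAD+ and run 30 min at 37 °C. NADH read at 340 nm.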

MDA-MB-231 [7] = assay: Cytotoxicity against human MDA-MB-231 cells assessed as reduction in cell viability after 48 hrs by MTT assay; type: functional, cell-based; conditions: MDA-MB-231, 48 h; how it was run: as §2
[8] = Solubility in pH 7.4 sodium phosphate buffer after 2 hrs by HPLC analysis; type: physicochemical; conditions: read-out: -log(solubility) (converted)
How it was run: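 DMSO stock diluted 1:100 into 50 mM sodium phosphate, pH 7.4, and shaken 2 hr at 37 °C, 200 rpm. Centrifuged 20 min at 4000 rpm; supernatant diluted 1:1 with acetonitrile and filtered. Quantified by C18 HPLC (acetonitrile:water 80:20, isocratic) against a calibration curve of 0.78–100 µM made in 1:1 buffer/acetonitrile.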

[9] = Octanol-buffer partition coefficient, log D of the compound at pH 7.4 after 2 hrs by HPLC analysis; type: physicochemical
How it was run: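 DMSO stock added to pre-saturated 1:1 1-octanol/pH 7.4 buffer and shaken 2 hr at 37 °C, 200 rpm. Phases separated and each quantified by HPLC on a C18 column with isocratic acetonitrile:water 80:20 at 1 mL/min. logD7.4 taken from the octanol-to-buffer concentration ratio.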

DU-145 [10] = assay: Potency index, ratio of mycophenolic acid IC50 to compound IC50 for cytotoxicity against human DU145 cells; type: functional
MDA-MB-231 [11] = assay: Potency index, ratio of mycophenolic acid IC50 to compound IC50 for cytotoxicity against human MDA-MB-231 cells; type: functional
[12] = Cytotoxicity against human PBMC assessed as cell viability at 10 uM after 48 hrs by MTT assay relative to control; type: cell-based; conditions: read-out: Activity
U-87 MG [13] = assay: Potency index, ratio of mycophenolic acid IC50 to compound IC50 for cytotoxicity against human U87MG cells; type: functional, U-87MG ATCC

O=C(COc1ccc(C(=O)/C=C/c2ccc(Cl)cc2)cc1)Nc1ccc2c(c1)COC2=O
inhibition [1]: 62.1%

COc1ccc(NC(=O)COc2ccc(C(=O)/C=C/c3cc(OC)c(OC)c(OC)c3)cc2)cc1OC
inhibition [1]: 20.6%

O=C(COc1ccc(C(=O)/C=C/c2ccc([N+](=O)[O-])cc2)cc1)Nc1ccc2c(c1)COC2=O
inhibition [1]: 63.2%

COc1cc(/C=C/C(=O)c2ccc(OCC(=O)NCc3ccc4c(c3)OCO4)cc2)cc(OC)c1OC
inhibition [1]: inactive

COc1ccc(NC(=O)COc2ccc(C(=O)/C=C/c3c(F)cccc3F)cc2)cc1OC
inhibition [1]: 35.9%

O=C(COc1ccc(C(=O)/C=C/c2ccccc2Cl)cc1)Nc1ccc2c(c1)COC2=O
inhibition [1]: 59.5%

COc1ccc(/C=C/C(=O)c2ccc(OCC(=O)NCc3ccc4c(c3)OCO4)cc2)cc1OC
inhibition [1]: inactive

COc1ccc(/C=C/C(=O)c2cccc(OCC(=O)Nc3ccc4c(c3)COC4=O)c2)cc1OC
inhibition [1]: 57%

COc1cccc(/C=C/C(=O)c2ccc(OCC(=O)Nc3ccc4c(c3)COC4=O)cc2)c1
viability at 48 h, 10 µM [2]: 87.1%
IC50 (U-87 MG [3]): 5.75 µM
viability at 48 h, 100 µM [4]: 62.6%
IC50 (DU-145 [5]): 2.55 µM
IC50 [6]: 0.36 µM
inhibition [1]: 91.5%
IC50 (MDA-MB-231 [7]): 3.42 µM

O=C(COc1ccc(/C=C/C(=O)c2ccc(F)cc2)cc1)Nc1ccc2c(c1)COC2=O
viability at 48 h, 10 µM [2]: 90.3%
IC50 (U-87 MG [3]): 6.05 µM
viability at 48 h, 100 µM [4]: 80.2%
IC50 (DU-145 [5]): 6.88 µM
IC50 [6]: 0.57 µM
inhibition [1]: 87.9%
IC50 (MDA-MB-231 [7]): 5.42 µM

CCCCOc1ccc(/C=C/C(=O)c2ccc(OCC(=O)Nc3ccc4c(c3)COC4=O)cc2)cc1
inhibition [1]: 57.7%

COc1ccc(/C=C/C(=O)c2cccc(OCC(=O)Nc3ccc(OC)c(OC)c3)c2)cc1OC
inhibition [1]: 23.3%

CCOc1ccc(/C=C/C(=O)c2ccc(OCC(=O)Nc3ccc(OC)c(OC)c3)cc2)cc1
inhibition [1]: 63.5%

CCOc1ccc(/C=C/C(=O)c2ccc(OCC(=O)NCc3ccc4c(c3)OCO4)cc2)cc1
inhibition [1]: inactive

COc1ccc(/C=C/C(=O)c2ccc(OCC(=O)Nc3ccc(OC)c(OC)c3)cc2)cc1
inhibition [1]: 33.6%

O=C(COc1cccc(C(=O)/C=C/c2ccccc2)c1)Nc1ccc2c(c1)COC2=O
viability at 48 h, 10 µM [2]: 96.7%
IC50 (U-87 MG [3]): 3.97 µM
viability at 48 h, 100 µM [4]: 67.6%
IC50 (DU-145 [5]): 1.75 µM
IC50 [6]: 0.43 µM
solubility at 2 h [8]: 1.55 µM (≈ 0.64 µg/mL)
logD at 2 h [9]: 2.79
Ratio IC50 (DU-145 [10]): 1.7
Ratio IC50 (MDA-MB-231 [11]): 4
inhibition [1]: 93.7%
IC50 (MDA-MB-231 [7]): 1.1 µM

CCOc1ccc(/C=C/C(=O)c2ccc(OCC(=O)Nc3ccc4c(c3)COC4=O)cc2)cc1
inhibition [1]: 65.5%

O=C(COc1ccc(C(=O)/C=C/c2cccs2)cc1)Nc1ccc2c(c1)COC2=O
IC50 [6]: 4.54 µM
inhibition [1]: 76.3%

COc1ccc(NC(=O)COc2ccc(C(=O)/C=C/c3ccc(Cl)cc3)cc2)cc1OC
inhibition [1]: 30.1%

COc1ccc(/C=C/C(=O)c2ccc(OCC(=O)Nc3ccc4c(c3)COC4=O)cc2)cc1OC
inhibition [1]: 65.5%

O=C(COc1ccc(C(=O)/C=C/c2c(F)cccc2F)cc1)NCc1ccc2c(c1)OCO2
inhibition [1]: inactive

O=C(COc1ccc(C(=O)/C=C/c2ccccc2)cc1)Nc1ccc2c(c1)COC2=O
IC50 [6]: 0.79 µM
inhibition [1]: 79.1%

COc1ccc(NC(=O)COc2ccc(C(=O)/C=C/c3ccccc3Cl)cc2)cc1OC
inhibition [1]: 25.7%

COc1cccc2c1C(=O)c1c(O)c3c(c(O)c1C2=O)C[C@@](O)(C(=O)CO)C[C@@H]3O[C@H]1C[C@H](N)[C@H](O)[C@H](C)O1 [DOXORUBICIN HYDROCHLORIDE]
viability at 48 h, 10 µM [2]: 15.6%
IC50 (U-87 MG [3]): 0.11 µM
viability at 48 h, 100 µM [4]: 6.73%
IC50 (DU-145 [5]): 0.21 µM
IC50 (MDA-MB-231 [7]): 0.54 µM

COc1ccc(NC(=O)COc2ccc(C(=O)/C=C/c3ccco3)cc2)cc1OC
inhibition [1]: 21.3%

O=C(COc1ccc(C(=O)/C=C/c2ccc(OCc3ccc(Cl)cc3Cl)cc2)cc1)Nc1ccc2c(c1)COC2=O
inhibition [1]: 36.7%

O=C(COc1ccc(C(=O)/C=C/c2ccc(OCc3ccccc3)cc2)cc1)Nc1ccc2c(c1)COC2=O
inhibition [1]: 52.2%

COc1ccc(/C=C/C(=O)c2ccc(OCC(=O)NCc3ccc4c(c3)OCO4)cc2)cc1
inhibition [1]: inactive

COc1c(C)c2c(c(O)c1C/C=C(\C)CCC(=O)O)C(=O)OC2 [MYCOPHENOLIC ACID]
viability at 48 h, 10 µM [2]: 65.2%
IC50 (U-87 MG [3]): 10.7 µM
viability at 48 h, 100 µM [4]: 40.7%
IC50 (DU-145 [5]): 2.94 µM
viability at 48 h, 10 µM [12]: 63%
IC50 (MDA-MB-231 [7]): 4.38 µM

COc1cc(/C=C/C(=O)c2cccc(OCC(=O)Nc3ccc4c(c3)COC4=O)c2)cc(OC)c1OC
inhibition [1]: 63.7%

O=C(COc1ccc(C(=O)/C=C/c2c(F)cccc2F)cc1)Nc1ccc2c(c1)COC2=O
viability at 48 h, 10 µM [2]: 98.5%
IC50 (U-87 MG [3]): 3.67 µM
viability at 48 h, 100 µM [4]: 70.2%
IC50 (DU-145 [5]): 1.9 µM
viability at 48 h, 10 µM [12]: 77%
IC50 [6]: 0.36 µM
solubility at 2 h [8]: 1.55 µM (≈ 0.696 µg/mL)
logD at 2 h [9]: 2.99
inhibition [1]: 94.2%
Ratio IC50 (U-87 MG [13]): 3
IC50 (MDA-MB-231 [7]): 2.41 µM

CCCOc1ccc(/C=C/C(=O)c2ccc(OCC(=O)Nc3ccc4c(c3)COC4=O)cc2)cc1
inhibition [1]: 60.1%

COc1ccc(/C=C/C(=O)c2ccc(OCC(=O)Nc3ccc4c(c3)COC4=O)cc2)cc1
viability at 48 h, 10 µM [2]: 90.9%
IC50 (U-87 MG [3]): 4.9 µM
viability at 48 h, 100 µM [4]: 63.7%
IC50 (DU-145 [5]): 2.13 µM
viability at 48 h, 10 µM [12]: 86%
IC50 [6]: 0.66 µM
inhibition [1]: 95.6%
IC50 (MDA-MB-231 [7]): 3.03 µM

COc1cccc(/C=C/C(=O)c2ccc(OCC(=O)Nc3ccc(OC)c(OC)c3)cc2)c1
inhibition [1]: 28.8%

COc1cc(/C=C/C(=O)c2ccc(OCC(=O)Nc3ccc4c(c3)COC4=O)cc2)cc(OC)c1OC
IC50 [6]: 7.38 µM
inhibition [1]: 71.3%

COc1cc(C(=O)/C=C/c2cc(OC)c(OC)c(OC)c2)ccc1OCC(=O)Nc1ccc2c(c1)COC2=O
inhibition [1]: 19.9%

O=C(COc1ccc(C(=O)/C=C/c2ccc(OCc3ccc(Cl)cc3)cc2)cc1)Nc1ccc2c(c1)COC2=O
inhibition [1]: 39.1%

COc1ccc(NC(=O)COc2ccc(C(=O)/C=C/c3cccs3)cc2)cc1OC
inhibition [1]: 24.5%

O=C(COc1ccc(C(=O)/C=C/c2ccco2)cc1)Nc1ccc2c(c1)COC2=O
inhibition [1]: 57.3%
